ChEMBL document CHEMBL1147025, “Synthesis of fluorescently tagged isoprenoid bisphosphonates that inhibit protein geranylgeranylation” (Bioorg Med Chem, 2007)
Active and inactive are the calls of the source. No cut-off for these calls is given here.

Assays:
Settings in all cases: Homo sapiens
[1] = tested on: K562; experiment: Inhibition of GGPTase1 in K562 cells assessed as Rap1a geranylgeranylation after 24 hrs; format: cell-based
Method in brief: (§1)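 K562 cells (5 × 10^6 per 5 mL; RPMI-1640, 10% heat-inactivated FBS, 37 °C, 5% CO2) treated 24 h with bisphosphonates diluted in water. Untreated cells served as negative control and 10 µM lovastatin as positive prenylation control. Western blotting used pan-Ras antibody (farnesylation), Rab6 antibody (GGPTase II), and an antibody recognising only unmodified Rap1a (GGPTase I).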

[2] = tested on: K562; experiment: Inhibition of DNA synthesis in K562 cells assessed as [3H]thymidine incorporation after 24 hrs; format: functional, cell-based
Method in brief: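 K562 cells grown at 37 °C, 5% CO2 in RPMI-1640 with 10% heat-inactivated FBS. Cells at 2 × 10^5 per 200 µL exposed to bisphosphonates (diluted in water) for 24 h, pulsed with [3H]thymidine (0.04 µCi/well) for the last 2 h. Incorporation into DNA measured by liquid scintillation counting; IC50 for 24 h exposure.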

[3] = tested on: K562; experiment: Inhibition of GGPTase2 in K562 cells assessed as Rab6 geranylgeranylation after 24 hrs; format: cell-based; method in brief: as §1
[4] = tested on: K562; experiment: Inhibition of Ras farnesylation in K562 cells by Western blot analysis after 24 hrs; format: functional, cell-based; method in brief: as §1

| SMILES | Activity [1] | IC50 [2] | Activity [3] | Activity [4] |
| --- | --- | --- | --- | --- |
| CC(C)=CCC/C(C)=C/CC(C/C=C(\C)CNc1ccccc1C(=O)O)(P(=O)(O)O)P(=O)(O)O | Active | > 100 µM | Active | inactive |
| C/C(=C\CC(P(=O)(O)O)P(=O)(O)O)CC/C=C(\C)CNc1ccccc1C(=O)O | inactive | > 100 µM | inactive | inactive |
| CC(C)=CCC/C(C)=C/CC(C/C=C(\C)CC/C=C(\C)CNc1ccccc1C(=O)O)(P(=O)(O)O)P(=O)(O)O | Active | > 100 µM | Active | inactive |
